In brackets after ≈: the same amount, converted by molar mass. Activity calls are given as the source filed them. The calls are words filed in the database; no cut-off is given here.
How the values were obtained:
Myzus persicae [1] = experiment: Insecticidal activity against Myzus persicae (green peach aphid) measured in field test; assay type: functional, organism-based
Outline: (§1)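 Field trials against aphids in northern, middle and southern China used 10% WP and 20% SC formulations. The design was a randomized complete block with five treatments, applied with a hand sprayer. Untreated cabbage or rice served as the control, and imidacloprid 10% WP was the reference.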

Myzus persicae [2] = experiment: Insecticidal activity against Myzus persicae (green peach aphid) at 25 degC; assay type: functional; conditions: read-out: LD50 (the source's name)
Brevicoryne brassicae = experiment: Insecticidal activity against Brevicoryne brassicae (cabbage aphids) measured in field test; assay type: functional, organism-based; outline: as §1

Q: What does the source list for `CCCC/C=N/N(Cc1ccc(Cl)nc1)/C(N)=N/[N+](=O)[O-]` [GUADIPYR]?
A: Activity (Myzus persicae [1]): Active; LC50 (Myzus persicae [2]): 25.3 µg/mL (≈ 81 µM); Activity (Brevicoryne brassicae): Active

Q: `CCCCN(/N=C/c1ccc(C)cc1)/C(N)=N/[N+](=O)[O-]` was tested. Which Activity (Myzus persicae [1]) did it give?
A: The Activity was “Active”.

Q: And the LC50 (Myzus persicae [2])?
A: Its LC50 is 1080 µg/mL (≈ 3880 µM).

Q: What about the Activity (Brevicoryne brassicae) of the same compound?
A: Its Activity is “Active”.

Q: For `C=CCN(/N=C/c1ccccc1Cl)/C(N)=N/[N+](=O)[O-]`, which Activity (Myzus persicae [1]) is on record?
A: The Activity was “Active”.

Q: And the LC50 (Myzus persicae [2])?
A: The LC50 was 362 µg/mL (≈ 1290 µM).

Q: What about the Activity (Brevicoryne brassicae) of the same compound?
A: The Activity was “Active”.

Q: How did the Activity (Myzus persicae [1]) turn out when `N/C(=N\[N+](=O)[O-])N(Cc1ccc(Cl)nc1)/N=C/c1ccccc1[N+](=O)[O-]` was run?
A: Its Activity is “Active”.

Q: And the LC50 (Myzus persicae [2])?
A: Its LC50 is 357 µg/mL (≈ 946 µM).

Q: And the Activity (Brevicoryne brassicae)?
A: The Activity was “Active”.

Q: `CC/C=N/N(CC)/C(N)=N/[N+](=O)[O-]` was tested. Which Activity (Myzus persicae [1]) did it give?
A: Its Activity is “Active”.

Q: What about the LC50 (Myzus persicae [2]) of the same compound?
A: Its LC50 is 523 µg/mL (≈ 2790 µM).

Q: What about the Activity (Brevicoryne brassicae) of the same compound?
A: The Activity was “Active”.

Q: `CCN(/N=C/c1ccc(C)cc1)/C(N)=N/[N+](=O)[O-]` was tested. Which Activity (Myzus persicae [1]) did it give?
A: The Activity was “Active”.

Q: What about the LC50 (Myzus persicae [2]) of the same compound?
A: Its LC50 is 1020 µg/mL (≈ 4110 µM).

Q: And the Activity (Brevicoryne brassicae)?
A: Its Activity is “Active”.

Q: How did the Activity (Myzus persicae [1]) turn out when `N/C(=N\[N+](=O)[O-])N(Cc1ccc(Cl)nc1)/N=C/c1ccco1` was run?
A: The Activity was “Active”.

Q: What about the LC50 (Myzus persicae [2]) of the same compound?
A: The LC50 was 345 µg/mL (≈ 1070 µM).

Q: And the Activity (Brevicoryne brassicae)?
A: The Activity was “Active”.

Q: Which Activity (Myzus persicae [1]) does the source give for `O=[N+]([O-])/N=C1\NCCN1Cc1ccc(Cl)nc1` [IMIDACLOPRID] here?
A: The Activity was “Active”.

Q: What about the LC50 (Myzus persicae [2]) of the same compound?
A: Its LC50 is 24.2 µg/mL (≈ 94.7 µM).

Q: What about the Activity (Brevicoryne brassicae) of the same compound?
A: Its Activity is “Active”.

Q: For `CC(C)/C=N/N(Cc1ccc(Cl)nc1)/C(N)=N/[N+](=O)[O-]`, which Activity (Myzus persicae [1]) is on record?
A: Its Activity is “Active”.

Q: What about the LC50 (Myzus persicae [2]) of the same compound?
A: Its LC50 is 92.5 µg/mL (≈ 310 µM).

Q: And the Activity (Brevicoryne brassicae)?
A: Its Activity is “Active”.

Q: How did the Activity (Myzus persicae [1]) turn out when `CCCCN(/N=C/c1ccccc1)/C(N)=N/[N+](=O)[O-]` was run?
A: Its Activity is “Active”.

Q: What about the LC50 (Myzus persicae [2]) of the same compound?
A: The LC50 was 1800 µg/mL (≈ 6820 µM).

Q: What about the Activity (Brevicoryne brassicae) of the same compound?
A: The Activity was “Active”.

Q: Which results are given for `CCCCN(/N=C/c1cccc(OC)c1)/C(N)=N/[N+](=O)[O-]`?
A: Activity (Myzus persicae [1]): Active; LC50 (Myzus persicae [2]): 1800 µg/mL (≈ 6130 µM); Activity (Brevicoryne brassicae): Active

Q: With `N/C(=N\[N+](=O)[O-])N(Cc1ccc(Cl)nc1)/N=C/c1ccc(F)cc1` as the compound, how does the Activity (Myzus persicae [1]) read?
A: The Activity was “Active”.

Q: And the LC50 (Myzus persicae [2])?
A: The LC50 was 1450 µg/mL (≈ 4130 µM).

Q: And the Activity (Brevicoryne brassicae)?
A: The Activity was “Active”.

Q: With `CCCCCC/C=N/N(Cc1ccc(Cl)nc1)/C(N)=N/[N+](=O)[O-]` as the compound, how does the Activity (Myzus persicae [1]) read?
A: The Activity was “Active”.

Q: What about the LC50 (Myzus persicae [2]) of the same compound?
A: The LC50 was 25.5 µg/mL (≈ 74.7 µM).

Q: And the Activity (Brevicoryne brassicae)?
A: The Activity was “Active”.

Q: Which results are given for `CC/C=N/N(CCC)/C(N)=N/[N+](=O)[O-]`?
A: Activity (Myzus persicae [1]): Active; LC50 (Myzus persicae [2]): 283 µg/mL (≈ 1410 µM); Activity (Brevicoryne brassicae): Active

Q: `C=CCN(/N=C/c1ccc(C)cc1)/C(N)=N/[N+](=O)[O-]` was tested. Which Activity (Myzus persicae [1]) did it give?
A: The Activity was “Active”.

Q: What about the LC50 (Myzus persicae [2]) of the same compound?
A: Its LC50 is 744 µg/mL (≈ 2850 µM).

Q: And the Activity (Brevicoryne brassicae)?
A: Its Activity is “Active”.

Q: For `C=CCN(/N=C/CCCC)/C(N)=N/[N+](=O)[O-]`, which Activity (Myzus persicae [1]) is on record?
A: The Activity was “Active”.

Q: And the LC50 (Myzus persicae [2])?
A: The LC50 was 400 µg/mL (≈ 1760 µM).

Q: What about the Activity (Brevicoryne brassicae) of the same compound?
A: Its Activity is “Active”.

Q: Which Activity (Myzus persicae [1]) does the source give for `C=C/C=N/N(CCCC)/C(N)=N/[N+](=O)[O-]` here?
A: Its Activity is “Active”.

Q: What about the LC50 (Myzus persicae [2]) of the same compound?
A: The LC50 was 328 µg/mL (≈ 1540 µM).

Q: And the Activity (Brevicoryne brassicae)?
A: Its Activity is “Active”.

Q: `CCC/C=N/N(Cc1ccc(Cl)nc1)/C(N)=N/[N+](=O)[O-]` was tested. Which Activity (Myzus persicae [1]) did it give?
A: The Activity was “Active”.

Q: What about the LC50 (Myzus persicae [2]) of the same compound?
A: Its LC50 is 21 µg/mL (≈ 70.3 µM).

Q: And the Activity (Brevicoryne brassicae)?
A: The Activity was “Active”.

Q: How did the Activity (Myzus persicae [1]) turn out when `CCC/C=N/N(CCCC)/C(N)=N/[N+](=O)[O-]` was run?
A: The Activity was “Active”.

Q: And the LC50 (Myzus persicae [2])?
A: The LC50 was 367 µg/mL (≈ 1600 µM).

Q: And the Activity (Brevicoryne brassicae)?
A: Its Activity is “Active”.

Q: `COc1ccc(/C=N/N(Cc2ccccc2)/C(N)=N/[N+](=O)[O-])cc1` was tested. Which Activity (Myzus persicae [1]) did it give?
A: Its Activity is “Active”.

Q: What about the LC50 (Myzus persicae [2]) of the same compound?
A: The LC50 was 3840 µg/mL (≈ 11700 µM).

Q: And the Activity (Brevicoryne brassicae)?
A: The Activity was “Active”.

From ChEMBL document CHEMBL3045139, “N'-Nitro-2-hydrocarbylidenehydrazinecarboximidamides: design, synthesis, crystal structure, insecticidal activity, and structure-activity relationships” (2012)
